Experimental data: ChEMBL document CHEMBL1138835, “Inhibitors of multiple mutants of Plasmodium falciparum dihydrofolate reductase and their antimalarial activities” (J Med Chem, 2004)

Key:
[1] = system: KB; test: Relative antiplasmodial activity to cytotoxicity in Plasmodium falciparum TM4/8.2 infected KB cells; assay type: functional
[2] = system: BC; test: Relative antiplasmodial activity to cytotoxicity in Plasmodium falciparum TM4/8.2 infected BC cells; assay type: functional
[3] = biological target: Bifunctional dihydrofolate reductase-thymidylate synthase (Plasmodium falciparum K1, UniProt P13922, C59R/I164L/N51I/S108N); test: Binding affinity towards mutant dihydrofolate reductase (N51I+C59R+S108N+I164L DHFR) of Plasmodium falciparum
[4] = system: Vero; test: Relative antiplasmodial activity to cytotoxicity in Plasmodium falciparum Csl-2 infected Vero cells; assay type: functional
[5] = system: Vero; test: Relative antiplasmodial activity to cytotoxicity in Plasmodium falciparum V1/S infected Vero cells; assay type: functional
[6] = biological target: Bifunctional dihydrofolate reductase-thymidylate synthase (Plasmodium falciparum K1) (UniProt P13922); test: Ratio of binding affinity for mutant (N51I+C59R+S108N) to that of wild type dihydrofolate reductase
Method in brief: (§1)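 Each ratio is Ki for the mutant PfDHFR divided by Ki for wild-type PfDHFR. The recombinant enzymes were expressed in E. coli BL21(DE3)pLysS and purified on methotrexate-Sepharose. Ki was derived assuming inhibitors compete with substrate binding.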

[7] = biological target: Bifunctional dihydrofolate reductase-thymidylate synthase (Plasmodium falciparum K1, UniProt P13922, C59R/I164L/S108N); test: Binding affinity towards mutant dihydrofolate reductase (C59R+S108N+I164L DHFR) of Plasmodium falciparum
[8] = biological target: Bifunctional dihydrofolate reductase-thymidylate synthase (Plasmodium falciparum K1, UniProt P13922, A16V/S108T); test: Binding affinity towards mutant dihydrofolate reductase (A16V+S108T DHFR) of Plasmodium falciparum.
[9] = system: KB; test: Relative antiplasmodial activity to cytotoxicity in Plasmodium falciparum V1/S infected KB cells; assay type: functional
[10] = system: KB; test: Relative antiplasmodial activity to cytotoxicity in Plasmodium falciparum Csl-2 infected KB cells; assay type: functional
[11] = system: Vero; test: Relative antiplasmodial activity to cytotoxicity in Plasmodium falciparum TM4/8.2 infected Vero cells; assay type: functional
[12] = biological target: Bifunctional dihydrofolate reductase-thymidylate synthase (Plasmodium falciparum K1, UniProt P13922, C59R/N51I/S108N); test: Binding affinity towards mutant dihydrofolate reductase (N51I+C59R+S108N DHFR) of Plasmodium falciparum
[13] = system: BC; test: In vitro cytotoxicity against BC cell line.; details: Homo sapiens
[14] = system: KB; test: In vitro cytotoxicity against Plasmodium falciparum infected KB cell line; assay type: functional, cell-based; details: Homo sapiens
Method in brief: (§2)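 Cytotoxicity (IC50, μM) run against three mammalian lines: Vero (African green monkey kidney fibroblasts), KB (human epidermoid carcinoma) and BC (human breast cancer). Testing followed the Skehan et al. protocol.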

[15] = system: Bifunctional dihydrofolate reductase-thymidylate synthase (Plasmodium falciparum K1), P13922 [UNDEFINED MUTATION]; test: Ratio of binding affinity for mutant (C59R+S108N+I164L) to that of wild type dihydrofolate reductase; method in brief: as §1
[16] = system: BC; test: Relative antiplasmodial activity to cytotoxicity in Plasmodium falciparum Csl-2 infected BC cells; assay type: functional
[17] = system: Vero; test: In vitro cytotoxicity against Plasmodium falciparum infected vero cell line.; assay type: functional, cell-based; details: Chlorocebus sabaeus; method in brief: as §2
[18] = system: Bifunctional dihydrofolate reductase-thymidylate synthase (Plasmodium falciparum K1), P13922 [UNDEFINED MUTATION]; test: Ratio of binding affinity for mutant (A16V+S108T) to that of wild type dihydrofolate reductase; method in brief: as §1
[19] = system: Bifunctional dihydrofolate reductase-thymidylate synthase (Plasmodium falciparum K1), P13922 [UNDEFINED MUTATION]; test: Ratio of binding affinity for mutant (N51I+C59R+S108N+I164L) to that of wild type dihydrofolate reductase; method in brief: as §1

Bifunctional dihydrofolate reductase-thymidylate synthase (Plasmodium falciparum K1, UniProt P13922, A16V/S108T), sequence (P13922 whole entry, looked up, stated change not applied): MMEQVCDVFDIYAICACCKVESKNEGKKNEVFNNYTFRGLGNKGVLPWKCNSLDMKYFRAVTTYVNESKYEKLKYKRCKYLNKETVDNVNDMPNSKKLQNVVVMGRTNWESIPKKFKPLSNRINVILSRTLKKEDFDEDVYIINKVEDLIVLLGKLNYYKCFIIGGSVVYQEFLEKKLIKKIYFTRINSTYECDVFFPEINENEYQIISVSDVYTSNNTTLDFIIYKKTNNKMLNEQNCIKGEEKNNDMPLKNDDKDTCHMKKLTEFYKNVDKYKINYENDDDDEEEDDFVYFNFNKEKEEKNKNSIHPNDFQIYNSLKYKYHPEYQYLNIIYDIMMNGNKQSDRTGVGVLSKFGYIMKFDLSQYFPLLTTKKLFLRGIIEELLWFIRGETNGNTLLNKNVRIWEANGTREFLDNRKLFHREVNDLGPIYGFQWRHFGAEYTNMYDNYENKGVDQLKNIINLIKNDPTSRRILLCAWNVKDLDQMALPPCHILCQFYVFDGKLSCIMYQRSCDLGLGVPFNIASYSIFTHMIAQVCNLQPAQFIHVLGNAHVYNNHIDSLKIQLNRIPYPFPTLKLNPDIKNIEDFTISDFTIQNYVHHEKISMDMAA
Bifunctional dihydrofolate reductase-thymidylate synthase (Plasmodium falciparum K1, UniProt P13922, C59R/I164L/N51I/S108N), sequence (P13922 whole entry, looked up, stated change not applied): as above
Bifunctional dihydrofolate reductase-thymidylate synthase (Plasmodium falciparum K1, UniProt P13922, C59R/N51I/S108N), sequence (P13922 whole entry, looked up, stated change not applied): as above
Bifunctional dihydrofolate reductase-thymidylate synthase (Plasmodium falciparum K1, UniProt P13922, C59R/I164L/S108N), sequence (P13922 whole entry, looked up, stated change not applied): as above
Bifunctional dihydrofolate reductase-thymidylate synthase (Plasmodium falciparum K1), sequence (P13922 whole entry, looked up): as the sequence (P13922 whole entry, looked up, stated change not applied) above
Bifunctional dihydrofolate reductase-thymidylate synthase (Plasmodium falciparum K1), P13922 [UNDEFINED MUTATION], sequence (P13922 whole entry, looked up, stated change not applied): as above

| Compound | Safety ratio [1] | Safety ratio [2] | Ki [3] [nM] | Safety ratio [4] | Safety ratio [5] | Ratio [6] | Ki [7] [nM] | Ki [8] [nM] | Safety ratio [9] | Safety ratio [10] | Safety ratio [11] | Ki [12] [nM] | IC50 [13] [nM] | IC50 [14] [nM] | Ratio [15] | Safety ratio [16] | IC50 [17] [nM] | Ratio [18] | Ratio [19] |
| --- | --- | --- | --- | --- | --- | --- | --- | --- | --- | --- | --- | --- | --- | --- | --- | --- | --- | --- | --- |
| NC1=NC(c2ccc(Oc3ccccc3)cc2)N(c2cccc(Cl)c2)C(N)=N1 (stereo not drawn) | 6.2 | 8.3 | 1.3 | >15.2 | >15.2 | 1.2 | 0.3 | 2.7 | 1.2 | 1.2 | >76.9 | 0.9 | 5300 | 4000 | 0.5 | 1.6 | > 50000 | 3.9 | 1.9 |
| Nc1nc(N)c(-c2cccc(Cl)c2)c(CCCOC(=O)c2ccccc2)n1 | 4 | 4.5 | 3.6 | 32.1 | 8.1 | 0.5 | 0.8 | – | 1.1 | 4.4 | 29 | 0.8 | 9500 | 8400 | 0.5 | 5 | 61000 | – | 2.4 |
| Nc1nc(N)c(-c2cccc(Cl)c2)c(CCCOC(=O)OCc2ccccc2)n1 | 0.8 | 1.9 | 3.6 | 2.7 | 0.9 | 0.9 | 0.8 | – | 0.3 | 0.8 | 2.7 | 1.1 | 3600 | 1600 | 0.7 | 1.9 | 5200 | – | 3 |
| CC1(C)N=C(N)N=C(N)N1c1cccc(Cl)c1 | – | – | – | – | – | – | – | – | – | – | – | – | 8900 | 4000 | – | – | 49000 | – | – |
| NC1=NC(c2ccccc2)N(c2ccc(Cl)cc2)C(N)=N1 (stereo not drawn) | – | – | 2440 | – | – | – | 1870 | – | – | – | – | 196 | – | – | – | – | – | – | – |
| Nc1nc(N)c(-c2cccc(Cl)c2)c(CCCO)n1 | 9.2 | 13.6 | 57 | 11.7 | 3.6 | 0.25 | 29 | – | 1.6 | 5.3 | 20.3 | 2.3 | 15000 | 10100 | 3.2 | 7.9 | 22300 | – | 6.1 |
| CCCC1(C)N=C(N)N=C(N)N1c1cccc(Cl)c1 (stereo not drawn) | 611 | 356 | 39.4 | >1724 | 454 | 2.1 | 33.1 | 471 | 1.1 | 379 | >2778 | 9.7 | 64000 | 110000 | 7.2 | 221 | > 500000 | 102 | 8.53 |
| NC1=NC(c2cccc(OCc3ccccc3)c2)N(c2ccc(Cl)cc2)C(N)=N1 (stereo not drawn) | – | – | 638 | – | – | 315 | 771 | 6.2 | – | – | – | 220 | – | – | 1100 | – | – | 8.9 | 911 |
| CCCC1(C)N=C(N)N=C(N)N1c1ccc(Cl)cc1 (stereo not drawn) | – | – | 4430 | – | – | 160 | 3650 | 9230 | – | – | – | 560 | – | – | 1040 | – | – | 2640 | 1270 |
| Nc1nc(N)c(-c2ccccc2)c(CCCO)n1 | – | – | 549 | – | – | 0.7 | 121 | – | – | – | – | 58.5 | – | – | 1.4 | – | – | – | 6.5 |
| CCCCCCC1(C)N=C(N)N=C(N)N1c1cccc(Cl)c1 (stereo not drawn) | 66.7 | 36.7 | 15.9 | 469 | 71.9 | 2.3 | 12.1 | 101 | 1.3 | 8.2 | 3833 | 5.5 | 2200 | 4000 | 5 | 4.5 | 230000 | 41.9 | 6.58 |
| CC(=O)OCCCc1nc(N)nc(N)c1-c1ccccc1 | – | – | 237 | – | – | 0.5 | 18 | – | – | – | – | 5 | – | – | 1.7 | – | – | – | 22.3 |
| Nc1nc(N)c(-c2ccccc2)c(CCCOC(=O)c2ccccc2)n1 | – | – | 14 | – | – | 0.2 | 2.7 | – | – | – | – | 0.7 | – | – | 0.8 | – | – | – | 4.1 |
| NC1=NC(c2cccc(Oc3ccccc3)c2)N(c2ccc(Cl)cc2)C(N)=N1 (stereo not drawn) | – | – | 239 | – | – | 47.1 | 132 | 2.7 | – | – | – | 23.6 | – | – | 264 | – | – | 5.4 | 478 |
| CCc1nc(N)nc(N)c1-c1ccccc1 | – | – | 32 | – | – | – | 25 | – | – | – | – | 3 | – | – | – | – | – | – | – |
| NC1=NC(c2cccc(Oc3ccccc3)c2)N(c2cccc(Cl)c2)C(N)=N1 (stereo not drawn) | 1.8 | 3.8 | 5.8 | >14.7 | >13.9 | 2.3 | 3 | 2.5 | 1.1 | 1.2 | >22.7 | 2.5 | 8400 | 4000 | 2.7 | 2.5 | > 50000 | 2.3 | 5.3 |
| NC1=NC(c2cccc(Oc3cccc(C(F)(F)F)c3)c2)N(c2cccc(Cl)c2)C(N)=N1 (stereo not drawn) | 1.9 | 2 | 4.8 | 8.8 | 9.4 | 0.7 | 0.6 | 6.5 | 1.9 | 1.8 | 9.4 | 2 | 6400 | 6000 | 0.2 | 1.9 | 30000 | 2.4 | 1.8 |
| CCCOc1ccc(C2N=C(N)N=C(N)N2c2cccc(Cl)c2)cc1 (stereo not drawn) | 24 | 120 | 2.7 | >17.2 | >17.2 | – | 0.5 | 9.3 | 2.1 | 2.1 | >200 | 2.1 | 30000 | 6000 | – | 10.3 | > 50000 | – | – |
| CC(=O)OCCCc1nc(N)nc(N)c1-c1cccc(Cl)c1 | 10.6 | 6.3 | 31.4 | 27.8 | 9.4 | 0.6 | 3.2 | – | 3.2 | 9.4 | 31.3 | 1.8 | 10000 | 17000 | 1 | 5.6 | 50000 | – | 10.1 |
| CC(C)C1(C)N=C(N)N=C(N)N1c1ccc(Cl)cc1 (stereo not drawn) | – | – | > 10000 | – | – | 37.5 | 4620 | 44800 | – | – | – | 1370 | – | – | 127 | – | – | 1230 | > 274 |
| CCCCCCC1(C)N=C(N)N=C(N)N1c1ccc(Cl)cc1 (stereo not drawn) | – | – | 69.2 | – | – | 18.8 | 41.8 | 955 | – | – | – | 11.3 | – | – | 69.6 | – | – | 1590 | 115 |
| CC(C)C1(C)N=C(N)N=C(N)N1c1cccc(Cl)c1 (stereo not drawn) | – | – | 472 | – | – | 7.7 | 213 | 2180 | – | – | – | 196 | – | – | 8.4 | – | – | 85 | 18.1 |
